Source: article PMC6923798 (Bioorganic chemistry, 2018)

Assays:
SK-MEL-28 = assay: NCI in vitro five dose anticancer assay; format: cell-based, human
UACC-257 = assay: NCI in vitro five dose anticancer assay; format: cell-based, human
OVCAR-5 = assay: NCI in vitro five dose anticancer assay; format: cell-based, human
KG-1a = assay: MTT anti-proliferative assay; format: cell-based, human; settings: Homo sapiens, KG-1a, 24 h, read-out: IC50 ± SD, KG-1a
A498 = assay: NCI in vitro five dose anticancer assay; format: cell-based, human
SF-539 = assay: NCI in vitro five dose anticancer assay; format: cell-based, human
OVCAR-3 = assay: NCI in vitro five dose anticancer assay; format: cell-based, human
A549/ATCC = assay: NCI in vitro five dose anticancer assay; format: cell-based, human
HCT-116 = assay: NCI in vitro five dose anticancer assay; format: cell-based, human
SNB-75 = assay: NCI in vitro five dose anticancer assay; format: cell-based, human
SR cell line = assay: NCI in vitro one dose anticancer assay; format: cell-based; settings: Homo sapiens, 48 h, read-out: % growth inhibition
Method in brief: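 NCI protocol. Test compound added once at 10−5 M to ~60 human tumour lines from nine subpanels. Incubated 48 h at 37 °C, 5% CO2, 95% air, 100% relative humidity. Endpoint by sulforhodamine B protein staining with spectrophotometric absorbance. Growth of treated cells reported as percent of untreated cells.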

NCI/ADR-RES = assay: NCI in vitro five dose anticancer assay; format: cell-based, human; settings: 48 h
PC-3 = assay: NCI in vitro five dose anticancer assay; format: cell-based, human
SW-620 = assay: NCI in vitro five dose anticancer assay; format: cell-based, human
NCI-H522 = assay: NCI in vitro five dose anticancer assay; format: cell-based, human
ACHN = assay: NCI in vitro five dose anticancer assay; format: cell-based, human; settings: 48 h
DU-145 = assay: NCI in vitro five dose anticancer assay; format: cell-based, human
SK-OV-3 = assay: NCI in vitro five dose anticancer assay; format: cell-based, human
SF-295 = assay: NCI in vitro five dose anticancer assay; format: cell-based, human
CCRF-CEM = assay: NCI in vitro five dose anticancer assay; format: cell-based, human; settings: 48 h
SNB-19 = assay: NCI in vitro five dose anticancer assay; format: cell-based, human
EKVX = assay: NCI in vitro five dose anticancer assay; format: cell-based, human; settings: 48 h
OVCAR-4 = assay: NCI in vitro five dose anticancer assay; format: cell-based, human
[1] = test system: EGFR, p-EGFR, Src and p-Src in K562 cells; assay: Western blot analysis in K562 cells; format: cell-based, human; settings: K562 cells, 0.2, 0.8, 1.6 μM, 24 h
Method in brief: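 K562 cells incubated 24 h with test compound at 0.2, 0.8 or 1.6 μM, or DMSO. 50 μg protein resolved on 8 or 10% SDS-PAGE and transferred to PVDF. Blocked 1 h in PBS with 3% non-fat milk, 1% BSA, 0.5% Tween-20. Primary antibody overnight, then HRP-IgG 1 h at room temperature. ECL detection on X-ray film.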

MALME-3M = assay: NCI in vitro five dose anticancer assay; format: cell-based, human; settings: 48 h
SF-268 = assay: NCI in vitro five dose anticancer assay; format: cell-based, human
[2] = test system: full panel of 58 human tumor cell lines; assay: NCI in vitro five dose anticancer assay, whole panel; format: cell-based; settings: read-out: GI50 (range over panel)
RXF 393 = assay: NCI in vitro five dose anticancer assay; format: cell-based, human
UO-31 = assay: NCI in vitro five dose anticancer assay; format: cell-based, human
M14 = assay: NCI in vitro five dose anticancer assay; format: cell-based, human
COLO 205 = assay: NCI in vitro five dose anticancer assay; format: cell-based, human
SN12C = assay: NCI in vitro five dose anticancer assay; format: cell-based, human; settings: 48 h

Compound: COc1ccc(C=CC(=O)c2ccc(NC(=O)CSc3nnc(-c4cc(OC)c(OC)c(OC)c4)o3)cc2)cc1 [Compound 8v, N-(4-(3-(4-Methoxyphenyl)acryloyl)phenyl)-2-((5-(3,4,5-trimethoxy-phenyl)-1,3,4-oxadiazol-2-yl)thio)acetamide]
- GI50 (SK-MEL-28; Homo sapiens, SK-MEL-28, 48 h): 1740 nM
- TGI (SK-MEL-28; SK-MEL-28, Melanoma, five dose, 48 h, SRB): 3.40 µM
- GI50 (UACC-257; Homo sapiens, UACC-257, 48 h): 2160 nM
- TGI (UACC-257; UACC-257, Melanoma, five dose, 48 h, SRB): 4.69 µM
- GI50 (OVCAR-5; Homo sapiens, OVCAR-5, 48 h): 1720 nM
- TGI (OVCAR-5; OVCAR-5, Ovarian Cancer, five dose, 48 h, SRB): 3.30 µM
- IC50 (KG-1a): 3.45 ± 0.25 µM
- TGI (A498; A498, Renal Cancer, five dose, 48 h, SRB): 23.60 µM
- GI50 (A498; Homo sapiens, A498, 48 h): 11 µM
- GI50 (SF-539; Homo sapiens, SF-539, 48 h): 1640 nM
- TGI (SF-539; SF-539, CNS cancer, five dose, 48 h, SRB): 3.03 µM
- GI50 (OVCAR-3; Homo sapiens, OVCAR-3, 48 h): 1780 nM
- TGI (OVCAR-3; OVCAR-3, Ovarian Cancer, five dose, 48 h, SRB): 3.38 µM
- TGI (A549/ATCC; A549/ATCC, Non-Small Cell Lung Cancer, five dose, 48 h, SRB): 3.53 µM
- GI50 (A549/ATCC; Homo sapiens, A549, 48 h): 1840 nM
- TGI (HCT-116; HCT-116, Colon Cancer, five dose, 48 h, SRB): 1.94 µM
- GI50 (HCT-116; Homo sapiens, HCT-116, 48 h): 500 nM
- GI50 (SNB-75; Homo sapiens, SNB-75, 48 h): 1470 nM
- TGI (SNB-75; SNB-75, CNS cancer, five dose, 48 h, SRB): 3.15 µM
- inhibition at 10 µM (SR cell line): 32.9 to 160%
- GI50 (NCI/ADR-RES; Homo sapiens): 2420 nM
- TGI (NCI/ADR-RES; Ovarian Cancer, five dose, SRB): 7.03 µM
- GI50 (PC-3; Homo sapiens, PC-3, 48 h): 1750 nM
- TGI (PC-3; PC-3, Prostate Cancer, five dose, 48 h, SRB): 3.30 µM
- GI50 (SW-620; Homo sapiens, SW-620, 48 h): 1860 nM
- TGI (SW-620; SW-620, Colon Cancer, five dose, 48 h, SRB): 3.60 µM
- GI50 (NCI-H522; Homo sapiens, NCI-H522, 48 h): 1550 nM
- TGI (NCI-H522; NCI-H522, Non-Small Cell Lung Cancer, five dose, 48 h, SRB): 3.21 µM
- GI50 (ACHN; Homo sapiens): 1720 nM
- TGI (ACHN; Renal Cancer, five dose, SRB): 3.22 µM
- TGI (DU-145; DU-145, Prostate Cancer, five dose, 48 h, SRB): 3.21 µM
- GI50 (DU-145; Homo sapiens, DU-145, 48 h): 1750 nM
- GI50 (SK-OV-3; Homo sapiens, SK-OV-3, 48 h): 2420 nM
- TGI (SK-OV-3; SK-OV-3, Ovarian Cancer, five dose, 48 h, SRB): 5.68 µM
- GI50 (SF-295; Homo sapiens, SF-295, 48 h): 1770 nM
- TGI (SF-295; SF-295, CNS cancer, five dose, 48 h, SRB): 3.35 µM
- GI50 (CCRF-CEM; Homo sapiens): 1840 nM
- TGI (CCRF-CEM; Leukemia, five dose, SRB): 4.56 µM
- GI50 (SNB-19; Homo sapiens, SNB-19, 48 h): 1780 nM
- TGI (SNB-19; SNB-19, CNS cancer, five dose, 48 h, SRB): 3.56 µM
- GI50 (EKVX; Homo sapiens): 1790 nM
- TGI (EKVX; Non-Small Cell Lung Cancer, five dose, SRB): 3.98 µM
- GI50 (OVCAR-4; Homo sapiens, OVCAR-4, 48 h): 2000 nM
- TGI (OVCAR-4; OVCAR-4, Ovarian Cancer, five dose, 48 h, SRB): 4.62 µM
- protein expression levels of p-EGFR, EGFR, p-Src and Src [1]: downregulated
- GI50 (MALME-3M; Homo sapiens, Malme-3M): 1680 nM
- TGI (MALME-3M; MALME-3M, Melanoma, five dose, SRB): 3.45 µM
- GI50 (SF-268; Homo sapiens, SF-268, 48 h): 1790 nM
- TGI (SF-268; SF-268, CNS cancer, five dose, 48 h, SRB): 3.96 µM
- GI50 [2]: 0.32 to 11 µM
- GI50 (RXF 393; Homo sapiens, RXF 393, 48 h): 1740 nM
- TGI (RXF 393; RXF 393, Renal Cancer, five dose, 48 h, SRB): 3.54 µM
- GI50 (UO-31; Homo sapiens, UO-31, 48 h): 1460 nM
- TGI (UO-31; UO-31, Renal Cancer, five dose, 48 h, SRB): 2.97 µM
- GI50 (M14; Homo sapiens, M14, 48 h): 1600 nM
- TGI (M14; M14, Melanoma, five dose, 48 h, SRB): 3.30 µM
- TGI (COLO 205; COLO 205, Colon Cancer, five dose, 48 h, SRB): 3.84 µM
- GI50 (COLO 205; Homo sapiens, COLO 205, 48 h): 1940 nM
- GI50 (SN12C; Homo sapiens): 1830 nM
- TGI (SN12C; Renal Cancer, five dose, SRB): 3.57 µM
